{"source": "ChEMBL document CHEMBL5696442", "about": "“Discovery of type II inhibitors of TGFβ-activated kinase 1 (TAK1) and mitogen-activated protein kinase kinase kinase kinase 2 (MAP4K2)” (J Med Chem, 2015)", "key": {"[1]": {"system": "Epidermal growth factor receptor (Homo sapiens), P00533 [UNDEFINED MUTATION]", "sequence (P00533 whole entry, looked up, change not shown)": "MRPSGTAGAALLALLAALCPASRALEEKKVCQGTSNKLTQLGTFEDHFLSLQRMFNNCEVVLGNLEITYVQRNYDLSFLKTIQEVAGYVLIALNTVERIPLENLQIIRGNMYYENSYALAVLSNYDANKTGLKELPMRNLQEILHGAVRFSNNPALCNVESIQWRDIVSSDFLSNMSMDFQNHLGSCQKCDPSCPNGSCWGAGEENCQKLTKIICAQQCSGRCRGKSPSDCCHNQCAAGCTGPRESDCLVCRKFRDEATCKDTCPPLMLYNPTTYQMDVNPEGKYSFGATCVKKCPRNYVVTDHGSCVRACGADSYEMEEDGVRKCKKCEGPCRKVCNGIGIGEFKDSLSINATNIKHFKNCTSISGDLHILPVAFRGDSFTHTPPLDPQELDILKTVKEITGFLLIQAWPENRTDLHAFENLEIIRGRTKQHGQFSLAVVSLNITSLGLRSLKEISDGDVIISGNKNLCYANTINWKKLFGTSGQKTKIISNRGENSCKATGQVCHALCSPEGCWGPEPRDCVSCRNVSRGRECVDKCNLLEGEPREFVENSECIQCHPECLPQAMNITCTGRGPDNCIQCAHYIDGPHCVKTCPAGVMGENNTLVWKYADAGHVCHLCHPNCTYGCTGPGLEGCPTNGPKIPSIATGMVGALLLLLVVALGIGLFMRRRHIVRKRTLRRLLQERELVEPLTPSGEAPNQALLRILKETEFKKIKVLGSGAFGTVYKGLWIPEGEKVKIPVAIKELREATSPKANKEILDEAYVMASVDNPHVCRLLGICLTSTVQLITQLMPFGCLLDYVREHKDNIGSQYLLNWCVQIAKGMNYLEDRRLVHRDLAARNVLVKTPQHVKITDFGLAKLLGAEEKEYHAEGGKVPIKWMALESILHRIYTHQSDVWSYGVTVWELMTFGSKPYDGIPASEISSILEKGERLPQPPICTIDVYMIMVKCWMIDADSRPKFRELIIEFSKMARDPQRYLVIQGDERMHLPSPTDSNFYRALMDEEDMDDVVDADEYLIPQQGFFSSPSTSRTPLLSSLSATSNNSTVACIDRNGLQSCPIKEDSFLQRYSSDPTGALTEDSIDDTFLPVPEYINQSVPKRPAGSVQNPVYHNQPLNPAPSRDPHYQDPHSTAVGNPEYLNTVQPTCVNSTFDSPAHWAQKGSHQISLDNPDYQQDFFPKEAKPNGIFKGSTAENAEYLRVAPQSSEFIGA", "conditions": "dose 10.0 µM"}, "[2]": {"target": "T1, Serine/threonine-protein kinase Nek1 (Homo sapiens) (UniProt Q96PY6)", "T1 sequence (whole entry)": "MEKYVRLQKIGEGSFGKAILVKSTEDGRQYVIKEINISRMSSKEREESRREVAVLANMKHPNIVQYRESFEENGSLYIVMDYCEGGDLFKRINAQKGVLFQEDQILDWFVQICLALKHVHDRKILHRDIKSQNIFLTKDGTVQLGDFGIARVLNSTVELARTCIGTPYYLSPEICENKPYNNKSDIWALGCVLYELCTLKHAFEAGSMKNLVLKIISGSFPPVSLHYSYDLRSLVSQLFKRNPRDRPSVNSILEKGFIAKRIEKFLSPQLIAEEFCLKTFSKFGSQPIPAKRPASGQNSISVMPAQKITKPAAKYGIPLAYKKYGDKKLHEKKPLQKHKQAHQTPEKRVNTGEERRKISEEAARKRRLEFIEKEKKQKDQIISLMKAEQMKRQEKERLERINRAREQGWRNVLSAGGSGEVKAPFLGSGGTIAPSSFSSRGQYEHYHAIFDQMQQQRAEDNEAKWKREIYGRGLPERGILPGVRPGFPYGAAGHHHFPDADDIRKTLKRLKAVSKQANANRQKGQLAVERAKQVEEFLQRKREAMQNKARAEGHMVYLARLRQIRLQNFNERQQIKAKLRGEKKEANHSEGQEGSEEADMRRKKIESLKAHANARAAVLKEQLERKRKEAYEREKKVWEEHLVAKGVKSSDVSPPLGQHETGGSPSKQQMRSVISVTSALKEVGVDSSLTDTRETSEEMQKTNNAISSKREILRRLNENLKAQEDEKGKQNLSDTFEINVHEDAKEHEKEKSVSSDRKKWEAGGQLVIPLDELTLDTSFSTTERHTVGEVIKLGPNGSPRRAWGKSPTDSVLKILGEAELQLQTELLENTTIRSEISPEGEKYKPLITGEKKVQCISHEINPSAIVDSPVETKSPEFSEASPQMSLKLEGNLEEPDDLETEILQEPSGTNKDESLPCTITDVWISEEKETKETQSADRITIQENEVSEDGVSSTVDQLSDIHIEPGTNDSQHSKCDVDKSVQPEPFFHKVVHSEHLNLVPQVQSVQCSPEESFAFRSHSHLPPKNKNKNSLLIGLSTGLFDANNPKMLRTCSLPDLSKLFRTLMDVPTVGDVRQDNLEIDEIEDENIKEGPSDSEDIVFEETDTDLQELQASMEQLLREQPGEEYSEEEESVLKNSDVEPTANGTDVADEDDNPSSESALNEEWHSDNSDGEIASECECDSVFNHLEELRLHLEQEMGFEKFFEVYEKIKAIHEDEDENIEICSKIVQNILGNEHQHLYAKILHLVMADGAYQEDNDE", "assay": "Inhibition of NEK1 (unknown origin) at 10 uM by Ambit Kinomescan binding assay"}, "[3]": {"target": "Serine/threonine-protein kinase 4 (Homo sapiens) (UniProt Q13043)", "sequence (Q13043 whole entry, looked up)": "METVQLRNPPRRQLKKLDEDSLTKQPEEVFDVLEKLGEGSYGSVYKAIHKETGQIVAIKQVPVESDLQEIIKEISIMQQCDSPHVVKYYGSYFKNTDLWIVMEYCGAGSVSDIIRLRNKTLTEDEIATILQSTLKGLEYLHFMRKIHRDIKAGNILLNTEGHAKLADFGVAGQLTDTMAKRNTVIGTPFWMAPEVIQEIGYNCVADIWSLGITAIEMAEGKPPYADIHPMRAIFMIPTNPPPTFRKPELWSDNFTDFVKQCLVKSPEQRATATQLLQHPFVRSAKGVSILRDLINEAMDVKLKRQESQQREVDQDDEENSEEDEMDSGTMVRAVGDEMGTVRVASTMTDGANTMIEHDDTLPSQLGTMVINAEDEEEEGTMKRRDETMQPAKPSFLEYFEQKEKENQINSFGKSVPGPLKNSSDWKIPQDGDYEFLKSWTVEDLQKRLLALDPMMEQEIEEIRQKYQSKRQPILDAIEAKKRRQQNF", "assay": "Inhibition of MST1 Lys2 labeling site harbouring DIKAGNILLNTEGHAK in human Huh-7 cell lysate at 1 uM by KiNativ Profiling analysis relative to control"}, "[4]": {"target": "T2, Inhibitor of nuclear factor kappa-B kinase subunit beta (Homo sapiens) (UniProt O14920)", "T2 sequence (whole entry)": "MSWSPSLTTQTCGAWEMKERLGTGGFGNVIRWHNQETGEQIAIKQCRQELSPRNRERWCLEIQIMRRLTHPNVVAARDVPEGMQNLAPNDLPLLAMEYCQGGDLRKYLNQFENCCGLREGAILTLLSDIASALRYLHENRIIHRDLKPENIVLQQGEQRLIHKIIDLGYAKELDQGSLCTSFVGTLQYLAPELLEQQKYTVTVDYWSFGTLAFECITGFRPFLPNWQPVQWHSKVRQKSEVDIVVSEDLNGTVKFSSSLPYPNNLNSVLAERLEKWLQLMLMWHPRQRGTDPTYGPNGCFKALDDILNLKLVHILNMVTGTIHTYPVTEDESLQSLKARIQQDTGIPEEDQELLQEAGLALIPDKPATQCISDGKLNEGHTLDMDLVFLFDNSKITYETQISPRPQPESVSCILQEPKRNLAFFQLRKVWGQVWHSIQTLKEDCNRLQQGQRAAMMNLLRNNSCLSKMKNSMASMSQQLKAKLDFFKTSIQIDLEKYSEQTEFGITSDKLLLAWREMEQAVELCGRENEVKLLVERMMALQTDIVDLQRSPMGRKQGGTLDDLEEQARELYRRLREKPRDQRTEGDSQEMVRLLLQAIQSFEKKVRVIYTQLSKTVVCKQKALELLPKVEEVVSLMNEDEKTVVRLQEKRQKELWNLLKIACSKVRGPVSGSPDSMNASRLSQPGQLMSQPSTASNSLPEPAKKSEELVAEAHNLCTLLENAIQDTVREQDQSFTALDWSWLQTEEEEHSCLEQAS", "assay": "Inhibition of IKKb Lys2 labeling site in human Huh-7 cell lysate at 1 uM by KiNativ Profiling analysis relative to control", "assay_type": "subcellular"}, "[5]": {"target": "Calcium/calmodulin-dependent protein kinase type II subunit gamma (Homo sapiens) (UniProt Q13555)", "sequence (Q13555 whole entry)": "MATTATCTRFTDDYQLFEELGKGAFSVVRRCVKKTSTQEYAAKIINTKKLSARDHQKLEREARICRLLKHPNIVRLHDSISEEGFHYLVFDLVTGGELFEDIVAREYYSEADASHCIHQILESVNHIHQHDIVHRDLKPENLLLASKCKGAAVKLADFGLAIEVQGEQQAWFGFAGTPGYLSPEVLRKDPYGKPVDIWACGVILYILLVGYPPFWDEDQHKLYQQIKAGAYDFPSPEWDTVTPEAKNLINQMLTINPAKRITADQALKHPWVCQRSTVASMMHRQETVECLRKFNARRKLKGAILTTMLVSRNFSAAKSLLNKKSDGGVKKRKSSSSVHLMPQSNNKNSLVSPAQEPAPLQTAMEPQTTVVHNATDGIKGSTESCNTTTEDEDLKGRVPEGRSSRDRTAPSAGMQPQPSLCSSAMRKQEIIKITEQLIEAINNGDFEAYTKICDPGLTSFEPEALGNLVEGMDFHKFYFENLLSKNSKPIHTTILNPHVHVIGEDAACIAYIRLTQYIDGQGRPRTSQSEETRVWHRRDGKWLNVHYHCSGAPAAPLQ", "assay": "Inhibition of CaMK2g Lys1 labeling site harbouring KTSTQEYAAKIINTKK in human A-375 cells at 5 uM by KiNativ Profiling analysis relative to control", "assay_type": "cell-based"}, "[6]": {"target": "Myosin-IIIb (Homo sapiens) (UniProt Q8WXR4)", "sequence (Q8WXR4 whole entry)": "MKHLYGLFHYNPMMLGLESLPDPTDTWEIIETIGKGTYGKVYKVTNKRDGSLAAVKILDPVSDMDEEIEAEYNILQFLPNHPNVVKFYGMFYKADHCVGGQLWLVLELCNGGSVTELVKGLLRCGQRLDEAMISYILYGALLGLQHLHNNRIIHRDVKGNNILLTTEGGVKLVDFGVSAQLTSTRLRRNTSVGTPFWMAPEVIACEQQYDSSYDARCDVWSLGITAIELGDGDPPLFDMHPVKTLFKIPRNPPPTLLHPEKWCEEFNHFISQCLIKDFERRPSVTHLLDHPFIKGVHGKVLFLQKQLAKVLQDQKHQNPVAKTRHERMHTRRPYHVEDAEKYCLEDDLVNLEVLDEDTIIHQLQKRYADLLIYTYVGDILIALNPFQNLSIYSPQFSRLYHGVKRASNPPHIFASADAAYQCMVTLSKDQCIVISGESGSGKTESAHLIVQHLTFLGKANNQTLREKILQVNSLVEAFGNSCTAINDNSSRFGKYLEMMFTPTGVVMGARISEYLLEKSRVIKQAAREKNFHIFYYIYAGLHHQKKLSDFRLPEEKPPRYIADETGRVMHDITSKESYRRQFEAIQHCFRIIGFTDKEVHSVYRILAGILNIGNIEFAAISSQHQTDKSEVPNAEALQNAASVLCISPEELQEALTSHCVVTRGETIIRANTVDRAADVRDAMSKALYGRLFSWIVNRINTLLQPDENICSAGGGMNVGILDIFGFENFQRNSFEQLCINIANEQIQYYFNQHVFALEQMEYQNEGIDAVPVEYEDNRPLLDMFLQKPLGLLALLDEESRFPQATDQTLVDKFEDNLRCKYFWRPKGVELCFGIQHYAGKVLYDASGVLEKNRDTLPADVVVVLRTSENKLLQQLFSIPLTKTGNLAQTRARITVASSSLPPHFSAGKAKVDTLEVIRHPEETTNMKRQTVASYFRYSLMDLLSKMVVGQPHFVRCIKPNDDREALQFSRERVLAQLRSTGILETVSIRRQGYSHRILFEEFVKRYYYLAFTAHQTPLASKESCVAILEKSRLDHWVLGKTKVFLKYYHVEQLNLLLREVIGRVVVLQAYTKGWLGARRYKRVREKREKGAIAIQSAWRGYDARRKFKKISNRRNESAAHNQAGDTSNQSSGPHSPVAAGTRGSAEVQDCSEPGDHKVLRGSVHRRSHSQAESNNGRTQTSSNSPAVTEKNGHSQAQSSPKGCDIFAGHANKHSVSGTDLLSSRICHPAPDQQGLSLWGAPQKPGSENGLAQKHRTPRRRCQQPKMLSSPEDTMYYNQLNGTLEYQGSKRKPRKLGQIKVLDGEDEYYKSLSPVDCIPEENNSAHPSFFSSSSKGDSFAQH", "assay": "Inhibition of MYO3B (unknown origin) at 1 uM by Ambit Kinomescan binding assay relative to control", "outline": "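In vitro ATP-site competition binding assay against a panel of over 420 kinases (KinomeScan), with compound tested at 10 or 1 μM.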"}}, "note": "Calls of active or inactive are those of the source. No cut-off for these calls is given here."}
{"smiles": "CCN1CCN(Cc2ccc(NC(=O)c3ccc(C)c(Oc4ccnc5[nH]ccc45)c3)cc2C(F)(F)F)CC1", "values": [{"measurement": "inhibition", "setting": "[1]", "value": 1.2, "unit": "%"}, {"measurement": "inhibition", "setting": "[2]", "value": "inactive"}]}
{"smiles": "CNc1cc(Oc2cc(C(=O)Nc3cc(N4CCN(C)CC4)cc(C(F)(F)F)c3)ccc2C)ncn1", "values": [{"measurement": "inhibition", "setting": "[3]", "value": 8.2, "unit": "%"}, {"measurement": "inhibition", "setting": "[4]", "value": -5.1, "unit": "%"}]}
{"smiles": "CCN1CCN(Cc2ccc(NC(=O)c3ccc(C)c(/C=C/c4cnc5[nH]ccc5c4OC)c3)cc2C(F)(F)F)CC1", "values": [{"measurement": "inhibition", "setting": "[5]", "value": 11.4, "unit": "%"}, {"measurement": "inhibition", "setting": "[6]", "value": 84, "unit": "%"}]}
